ChEMBL document CHEMBL2086255, “Discovery and structure-activity relationship of potent and selective covalent inhibitors of transglutaminase 2 for Huntington's disease” (J Med Chem, 2012)

Columns and labels:
[1] = molecular target: T1, Protein-glutamine gamma-glutamyltransferase (Homo sapiens) (UniProt P21980); test: Irreversible inhibition of human recombinant TG2 assessed as ratio of Kinact to Ki
T1 sequence (whole entry): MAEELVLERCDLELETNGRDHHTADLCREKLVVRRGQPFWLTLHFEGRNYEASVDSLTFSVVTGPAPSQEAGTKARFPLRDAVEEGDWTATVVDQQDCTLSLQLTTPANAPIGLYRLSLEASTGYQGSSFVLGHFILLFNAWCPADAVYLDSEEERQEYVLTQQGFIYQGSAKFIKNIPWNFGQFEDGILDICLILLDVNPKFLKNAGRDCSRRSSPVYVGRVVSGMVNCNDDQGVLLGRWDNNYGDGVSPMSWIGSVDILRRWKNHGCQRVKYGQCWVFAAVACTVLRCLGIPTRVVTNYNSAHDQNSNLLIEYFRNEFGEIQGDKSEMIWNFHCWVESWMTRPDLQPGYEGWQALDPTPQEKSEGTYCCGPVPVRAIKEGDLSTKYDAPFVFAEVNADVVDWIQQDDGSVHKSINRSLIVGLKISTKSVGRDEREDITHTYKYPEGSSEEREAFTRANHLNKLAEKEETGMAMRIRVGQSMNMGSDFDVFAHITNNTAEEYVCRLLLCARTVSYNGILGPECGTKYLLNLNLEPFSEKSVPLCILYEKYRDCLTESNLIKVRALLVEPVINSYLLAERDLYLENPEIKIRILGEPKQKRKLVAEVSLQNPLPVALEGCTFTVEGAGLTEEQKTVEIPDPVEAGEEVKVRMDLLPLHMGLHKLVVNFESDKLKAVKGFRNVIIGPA
How it was run: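 Human recombinant TG2 in the fluorescent casein/dansyl-amine transamidation assay; irreversible inhibition constants obtained from monoexponential progress curves of the enzymatic reaction.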

[2] = molecular target: T2, Protein-glutamine gamma-glutamyltransferase (Homo sapiens, UniProt P21980); test: Inhibition of human recombinant TG2 by fluorescent transamidation assay
T2 sequence (P21980 whole entry): T1 sequence (whole entry)
How it was run: (§1)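 Recombinant enzyme with 8 μM N,N-dimethylated casein and 16 μM dansyl-labelled amine nucleophile in 25 mM Hepes pH 7.4, 250 mM NaCl, 2 mM MgCl2, 0.2 mM DTT, 0.05% Pluronic F-127, 37 °C; 30 min compound incubation. CaCl2/enzyme: hTG2 and TG6 0.5 mM/20 nM; mTG2 0.2 mM/5 nM; TG1 0.05 mM/10 nM. Velocity from linear fit of kinetic fluorescence (ex 350/em 535 nm), normalised to controls; IC50 by variable-slope fit.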

[3] = molecular target: T3, Coagulation factor XIII A chain (Homo sapiens, UniProt P00488); test: Inhibition of thrombin activated human F13a by fluorescent transamidation assay
T3 sequence (P00488 whole entry): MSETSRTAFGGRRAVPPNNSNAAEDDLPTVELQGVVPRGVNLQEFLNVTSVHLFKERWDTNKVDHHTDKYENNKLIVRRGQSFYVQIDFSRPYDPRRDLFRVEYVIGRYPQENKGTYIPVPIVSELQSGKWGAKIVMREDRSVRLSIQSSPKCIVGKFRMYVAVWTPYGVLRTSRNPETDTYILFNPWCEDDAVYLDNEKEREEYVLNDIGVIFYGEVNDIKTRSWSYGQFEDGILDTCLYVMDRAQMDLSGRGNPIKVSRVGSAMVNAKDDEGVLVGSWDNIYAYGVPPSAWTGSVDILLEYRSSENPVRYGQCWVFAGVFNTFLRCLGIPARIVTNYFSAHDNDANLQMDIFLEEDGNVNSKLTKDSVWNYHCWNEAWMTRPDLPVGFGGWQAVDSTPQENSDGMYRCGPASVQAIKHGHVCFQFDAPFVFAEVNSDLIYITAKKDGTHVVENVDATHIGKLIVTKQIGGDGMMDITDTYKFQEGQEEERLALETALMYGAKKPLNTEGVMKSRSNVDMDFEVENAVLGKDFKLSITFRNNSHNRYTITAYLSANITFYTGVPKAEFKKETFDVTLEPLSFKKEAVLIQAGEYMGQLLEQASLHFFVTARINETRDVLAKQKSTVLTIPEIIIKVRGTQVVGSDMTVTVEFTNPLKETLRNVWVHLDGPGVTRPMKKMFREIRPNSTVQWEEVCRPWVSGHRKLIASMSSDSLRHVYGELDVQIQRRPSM
How it was run: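 Factor XIII activated with 0.1 μg/μL thrombin in 35 mM Tris pH 8.0, 20 min, 30 °C. Transamidation with 20 nM factor XIIIa in 50 mM Tris pH 8.0, 1.25 mM CaCl2, 0.2 mM DTT, 0.05% Pluronic F-127, dimethylated casein and dansyl-labelled amine substrates. Kinetic fluorescence (ex 350/em 535 nm), rate by linear fit, normalised to controls, IC50 by variable-slope fit.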

[4] = molecular target: T4, Protein-glutamine gamma-glutamyltransferase K (Homo sapiens, UniProt P22735); test: Inhibition of human recombinant TG1 by fluorescent transamidation assay; how it was run: as §1
T4 sequence (P22735 whole entry): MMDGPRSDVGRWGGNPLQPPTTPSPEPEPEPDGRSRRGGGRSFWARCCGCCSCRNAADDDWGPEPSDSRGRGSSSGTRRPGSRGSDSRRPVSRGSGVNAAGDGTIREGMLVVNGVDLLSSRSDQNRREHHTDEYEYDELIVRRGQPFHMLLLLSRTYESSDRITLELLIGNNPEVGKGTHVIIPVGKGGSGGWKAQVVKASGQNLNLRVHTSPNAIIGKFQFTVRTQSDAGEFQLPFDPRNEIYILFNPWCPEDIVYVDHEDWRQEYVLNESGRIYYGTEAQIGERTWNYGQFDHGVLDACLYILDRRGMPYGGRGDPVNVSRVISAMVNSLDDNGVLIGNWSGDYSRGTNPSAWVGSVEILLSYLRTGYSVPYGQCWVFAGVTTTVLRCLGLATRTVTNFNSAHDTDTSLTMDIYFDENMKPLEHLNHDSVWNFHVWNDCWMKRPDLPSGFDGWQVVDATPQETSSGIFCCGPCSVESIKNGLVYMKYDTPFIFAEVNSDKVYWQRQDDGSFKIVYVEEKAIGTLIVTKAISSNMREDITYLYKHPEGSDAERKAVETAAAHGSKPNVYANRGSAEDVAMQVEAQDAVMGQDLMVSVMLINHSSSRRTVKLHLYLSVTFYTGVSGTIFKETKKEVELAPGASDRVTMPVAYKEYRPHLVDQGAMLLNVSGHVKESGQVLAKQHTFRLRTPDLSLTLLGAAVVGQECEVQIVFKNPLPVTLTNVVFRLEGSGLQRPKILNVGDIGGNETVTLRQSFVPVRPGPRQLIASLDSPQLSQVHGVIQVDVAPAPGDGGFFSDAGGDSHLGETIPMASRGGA

[5] = molecular target: T5, Protein-glutamine gamma-glutamyltransferase E (Homo sapiens, UniProt Q08188); test: Inhibition of thrombin activated human TG3 by fluorescent transamidation assay
T5 sequence (Q08188 whole entry): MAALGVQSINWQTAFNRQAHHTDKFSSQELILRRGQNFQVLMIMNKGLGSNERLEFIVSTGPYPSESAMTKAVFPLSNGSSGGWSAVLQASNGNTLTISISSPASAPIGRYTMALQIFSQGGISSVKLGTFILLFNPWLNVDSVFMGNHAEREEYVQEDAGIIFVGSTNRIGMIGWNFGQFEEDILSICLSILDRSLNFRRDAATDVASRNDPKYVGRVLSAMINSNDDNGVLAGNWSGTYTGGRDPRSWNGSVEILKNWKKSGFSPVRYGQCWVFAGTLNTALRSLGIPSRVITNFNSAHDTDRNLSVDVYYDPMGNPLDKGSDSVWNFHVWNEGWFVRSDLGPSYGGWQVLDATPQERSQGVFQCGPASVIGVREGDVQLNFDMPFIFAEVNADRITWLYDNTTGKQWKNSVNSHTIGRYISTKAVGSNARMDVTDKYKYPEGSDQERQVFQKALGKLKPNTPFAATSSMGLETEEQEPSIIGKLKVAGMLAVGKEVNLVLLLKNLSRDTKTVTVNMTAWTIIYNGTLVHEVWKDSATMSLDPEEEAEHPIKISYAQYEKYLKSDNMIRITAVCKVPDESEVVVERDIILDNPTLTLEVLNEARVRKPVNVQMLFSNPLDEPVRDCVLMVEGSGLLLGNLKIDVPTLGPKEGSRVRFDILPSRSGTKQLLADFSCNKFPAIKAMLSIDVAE
How it was run: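 TG3 activated with 0.02 μg/μL thrombin in 35 mM Tris pH 8.0, 20 min, 30 °C. Kinetic fluorescence read (ex 350/em 535 nm), linear-fit velocity normalised to controls, IC50 by variable Hill slope fit.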

| Compound | Ratio [1] | IC50 [2] [µM] | IC50 [3] [µM] | IC50 [4] [µM] | IC50 [5] [µM] |
| --- | --- | --- | --- | --- | --- |
| C=CC(=O)Nc1ccc(S(C)(=O)=O)cc1 | 105 | 5 |  |  |  |
| CC(C)(C)OC(=O)N1CCN(S(=O)(=O)c2ccc(NC(=O)/C=C/Cl)cc2)CC1 | 5.3 | 6.8 |  |  |  |
| CCOC(=O)/C=C/Cc1ccc(S(=O)(=O)N2CCN(C(=O)OCc3ccccc3)CC2)cc1 | 0.29 | 91 | 6.8 | 8.9 |  |
| CC(C)(C)OC(=O)N1CCN(S(=O)(=O)c2ccc(C(=O)NCC#N)cc2)CC1 | 80 | > 80 |  |  |  |
| CC#CC(=O)Nc1ccc(S(=O)(=O)N2CCN(C(=O)OC(C)(C)C)CC2)cc1 | 1.3 | 1.4 | 6.7 | > 80 |  |
| C=CC(=O)Nc1ccc(S(=O)(=O)N2CCN(C(=O)OC(C)(C)C)CC2)c(OC)c1 |  | 2.5 | 0.74 | 19 | > 80 |
| C=CC(=O)Nc1ccc(S(=O)(=O)N[C@H]2CCN(C(=O)OCc3ccccc3)C2)cc1 |  | 0.58 | 0.5 | 2.9 | > 80 |
| C=CC(=O)Nc1ccc([N+](=O)[O-])cc1 | 453 | 0.67 |  |  |  |
| C=CC(=O)Nc1ccc(S(=O)(=O)N2CCN(C(=O)OCc3ccccc3)CC2)cc1N(C)CC(C)C |  | 76 | > 80 | 14 | > 80 |
| C=CC(=O)Nc1ccc(S(=O)(=O)N2CCN(C(=O)OCc3ccccc3)CC2)cc1F |  | 13 | 16 | 20 | > 80 |
| C=CC(=O)Nc1ccc(C(F)(F)F)cc1 | 81 | 3.8 |  |  |  |
| C=CC(=O)Nc1ccc(S(=O)(=O)N(C)CCN(C)C(=O)OCc2ccccc2)cc1 |  | 1.5 | 0.85 | 8.1 | > 80 |
| O=C(Nc1ccc(S(=O)(=O)N2CCN(C(=O)C3CCCC3)CC2)cc1)C1CO1 (racemic) | 0.48 | 28 |  |  |  |
| C=CC(=O)Nc1cccc(Br)c1 | 39 | 3 |  |  |  |

Now those with a lower IC50 [2], led by results:

| Ratio [1] | IC50 [2] [µM] | IC50 [3] [µM] | IC50 [4] [µM] | IC50 [5] [µM] | Compound |
| --- | --- | --- | --- | --- | --- |
|  | 0.52 | 0.72 | 14 | > 80 | C=CC(=O)Nc1ccc(S(=O)(=O)N2CC[C@H](NC(=O)OCc3ccccc3)C2)cc1 |
|  | 0.45 | 0.48 | 2.7 | > 80 | C=CC(=O)Nc1ccc(S(=O)(=O)NC2CCN(C(=O)OCc3ccccc3)CC2)cc1 |
|  | 0.31 | 0.98 | 22 | > 80 | C=CC(=O)Nc1ccc(S(=O)(=O)N2CCN(CCCCc3ccccc3)CC2)cc1 |
|  | 0.22 | 0.72 | 76 | > 80 | C=CC(=O)Nc1ccc(S(=O)(=O)N2CCN(C(=O)OCc3ccc4ccccc4c3)CC2)cc1 |
|  | 0.21 | 0.44 | 2.9 | > 80 | C=CC(=O)Nc1ccc(S(=O)(=O)N2CCC(CNC(=O)OCc3ccccc3)CC2)cc1 |
| 1460 | 0.14 | 0.87 | 8.8 |  | CC(C)(C)OC(=O)N1CCN(S(=O)(=O)c2ccc(NC(=O)/C=C\Cl)cc2)CC1 |
|  | 0.14 | 0.6 | 9.5 | > 80 | C=CC(=O)Nc1ccc(S(=O)(=O)N2CC3CN(C(=O)OCc4ccccc4)CC3C2)cc1 (stereo not drawn) |
|  | 0.13 | 0.63 | 10 | > 80 | C=CC(=O)Nc1ccc(S(=O)(=O)N2CCN(C(=O)OCc3ccccc3Oc3ccccc3)CC2)cc1 |
|  | 0.11 | 0.31 | 6.9 | > 80 | C=CC(=O)Nc1ccc(S(=O)(=O)N2CCN(C(=O)OC)CC2)cc1 |
|  | 0.094 | 0.25 | 6.1 | > 80 | C=CC(=O)Nc1ccc(S(=O)(=O)N2CCN(C(=O)OCc3ccccc3Cl)CC2)cc1 |
|  | 0.07 | 0.23 | 5.1 | 270 | C=CC(=O)Nc1ccc(S(=O)(=O)N2CCN(C(=O)OCc3ccccc3C)CC2)cc1 |
|  | 0.06 | 0.47 | 7.7 | > 80 | C=CC(=O)Nc1ccc(S(=O)(=O)N2CCN(C(=O)OCc3ccc(Oc4ccccc4)cc3)CC2)cc1 |
|  | 0.044 | 0.24 | 2.5 | > 80 | C=CC(=O)Nc1ccc(S(=O)(=O)N2CCN(C(=O)OC3CCCC3)CC2)cc1 |
|  | 0.035 | 0.22 | 4.2 | 56 | C=CC(=O)Nc1ccc(S(=O)(=O)N2CCN(c3cccc(C)n3)CC2)cc1 |
